Results published in ChEMBL document CHEMBL3877250, “Design, synthesis, and biological evaluation of (2E)-(2-oxo-1, 2-dihydro-3H-indol-3-ylidene)acetate derivatives as anti-proliferative agents through ROS-induced cell apoptosis” (Eur J Med Chem, 2016).
pIC50: −log10 of the molar value.

Key:
[1] = Cytotoxicity against human OVCAR3 cells assessed as growth inhibition at 20 uM after 72 hrs by CCK-8 assay; assay type: functional; settings: OVCAR-3, 72 h, read-out: GI
Summary of the method: (§1)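 Cells kept in RPMI 1640 with 10% heat-inactivated fetal calf serum and 1% streptomycin/penicillin at 37 °C, 5% CO2. After compound exposure, CCK-8 was added and cells were incubated 4 h at 37 °C, then absorbance was read at 450 nm. Viability is relative to untreated cells (100%). IC50 comes from nonlinear regression, mean of three separate determinations. Single-concentration screen at 20 µM.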

[2] = Cytotoxicity against human SW480 cells assessed as growth inhibition at 20 uM after 72 hrs by CCK-8 assay; assay type: functional; settings: SW480, 72 h, read-out: GI; summary of the method: as §1
[3] = Cytotoxicity against human Saos2 cells assessed as growth inhibition at 20 uM after 72 hrs by CCK-8 assay; assay type: functional; settings: SAOS-2, 72 h, read-out: GI; summary of the method: as §1
[4] = Cytotoxicity against human L02 cells assessed as growth inhibition at 20 uM after 72 hrs by CCK-8 assay; assay type: toxicity, cell-based; settings: read-out: GI; summary of the method: as §1
[5] = Cytotoxicity against human SK-BR-3 cells assessed as growth inhibition at 20 uM after 72 hrs by CCK-8 assay; assay type: functional; settings: SK-BR-3, 72 h, read-out: GI; summary of the method: as §1
[6] = Antitumor activity against human HepG2 cells assessed as growth inhibition at 20 uM after 72 hrs by CCK-8 assay; assay type: functional; settings: HepG2, 72 h, read-out: GI; summary of the method: as §1
[7] = Cytotoxicity against human HL60 cells assessed as growth inhibition at 20 uM after 72 hrs by CCK-8 assay; assay type: functional; settings: HL-60, 72 h, read-out: GI; summary of the method: as §1
[8] = Cytotoxicity against human HL60 cells after 72 hrs by CCK-8 assay; assay type: functional, cell-based; settings: HL-60, 72 h; summary of the method: as §1
[9] = Cytotoxicity against human HCT116 cells assessed as growth inhibition at 20 uM after 72 hrs by CCK-8 assay; assay type: functional; settings: HCT-116, 72 h, read-out: GI; summary of the method: as §1
[10] = Cytotoxicity against human MDA-MB-231 cells assessed as growth inhibition at 20 uM after 72 hrs by CCK-8 assay; assay type: functional; settings: MDA-MB-231, 72 h, read-out: GI; summary of the method: as §1
[11] = Cytotoxicity against human L02 cells after 72 hrs by CCK-8 assay; assay type: toxicity, cell-based; summary of the method: as §1

| Compound | inhibition of growth at 20 µM [1] | inhibition of growth at 20 µM [2] | inhibition of growth at 20 µM [3] | inhibition at 72 h, 20 µM [4] | inhibition of growth at 20 µM [5] | inhibition of growth at 20 µM [6] | inhibition of growth at 20 µM [7] | pIC50 [8] | inhibition of growth at 20 µM [9] | inhibition of growth at 20 µM [10] | IC50 at 72 h [11] |
| --- | --- | --- | --- | --- | --- | --- | --- | --- | --- | --- | --- |
| COC(=O)/C=C1/C(=O)Nc2ccccc21 | 54.4% | 78.1% | 78.6% | 61.5% | 86.7% | 88% | 81.5% | 5.38 | 87% | 86.8% | 7.05 µM |
| CC(C)(C)OC(=O)/C=C1/C(=O)Nc2c(Cl)cccc21 | 59.3% | 78% | 82.4% | 64% | 88.2% | 88.1% | 93.7% | 5.21 | 89.5% | 87.4% | 4.8 µM |
| CC(=O)O[C@H]1C(=O)[C@@]2(C)[C@H]([C@H](OC(=O)c3ccccc3)[C@]3(O)C[C@H](OC(=O)[C@H](O)[C@@H](NC(=O)c4ccccc4)c4ccccc4)C(C)=C1C3(C)C)[C@]1(OC(C)=O)CO[C@@H]1C[C@@H]2O [PACLITAXEL] | 58.5% | 76.4% | 77.4% | 61.5% | 72.1% | 89.4% | 71% | – | 88.9% | 85.1% | – |
| CC(C)c1ccc2c(c1)/C(=C\C(=O)OC(C)(C)C)C(=O)N2 | 59.7% | 78.5% | 82.8% | 63.8% | 88.5% | 90.5% | 94.4% | 5.28 | 89.4% | 87.7% | 3.36 µM |
| CN1C(=O)/C(=C/C(=O)O)c2ccccc21 | – | – | – | – | – | – | – | 4.08 | – | – | – |
| CCCCc1ccc2c(c1)/C(=C\C(=O)OC(C)(C)C)C(=O)N2 | 60.2% | 78.3% | 84.2% | 63.7% | 87.8% | 90.3% | 94.7% | 5.21 | 89% | 87.7% | 4.4 µM |
| CCOC(=O)/C=C1\C(=O)Nc2ccccc21 | – | – | – | – | – | – | – | < 4.00 | – | – | – |
| CN1C(=O)/C(=C/C(=O)Oc2ccc(Cl)cc2)c2ccccc21 | – | – | – | – | – | – | – | 4.92 | – | – | – |
| COC(=O)CC1C(=O)Nc2ccccc21 (stereo unspecified) | – | – | – | – | – | – | – | 3.94 | – | – | > 100 µM |
| CN1C(=O)/C(=C/C(=O)Oc2ccccc2)c2ccccc21 | – | – | – | – | – | – | – | 4.99 | – | – | 22.7 µM |
| CC(C)(C)OC(=O)CC1C(=O)Nc2ccc(Cl)cc21 (stereo unspecified) | – | – | – | – | – | – | – | 4.09 | – | – | – |
| COc1ccc(OC(=O)/C=C2/C(=O)N(C)c3ccccc32)cc1 | – | – | – | – | – | – | – | 4.97 | – | – | 23.5 µM |
| COc1cccc2c1NC(=O)/C2=C/C(=O)OC(C)(C)C | 57.1% | 77.8% | 81.1% | 61.6% | 87.7% | 87.3% | 84.2% | 5.01 | 87.6% | 86.7% | – |
| CNC(=O)/C=C1/C(=O)N(C)c2ccccc21 | – | – | – | – | – | – | – | 4.97 | – | – | 19.1 µM |
| CCN(CC)CCNC(=O)c1c(C)[nH]c(/C=C2\C(=O)Nc3ccc(F)cc32)c1C [SUNITINIB] | – | – | – | – | – | – | – | 5.31 | – | – | 4.62 µM |
| CN1C(=O)C(CC(=O)OC(C)(C)C)c2ccccc21 (stereo unspecified) | – | – | – | – | – | – | – | 4.03 | – | – | > 100 µM |
| CN1C(=O)/C(=C/C(=O)Oc2ccc3ccccc3c2)c2ccccc21 | – | – | – | – | – | – | – | 4.62 | – | – | 46.6 µM |
